# PGC1a Ac signal – raises PGC1a acetylation signal in U2OS cells | U2OS PGC1a acetylation AlphaScreen, overnight | activation, % at 15.6 µM | hit rate 0.21% among 350,000 | AID 651723;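 active means every replicate reaching activation of at least 50%, whatever the mean replicate activation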;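 further: hits raise the AlphaScreen acetylation signal above neutral controls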
#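 Test system: U2OS cells expressing flag-PGC1a plus GCN5; Amount: 7000 U2OS cells per well; Compound: single test concentration per compound; Incubation: compound overnight at 37 °C, each detection step 1 h RT; Signal: AlphaScreen lysate read.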
# Numbers without * were called inactive. Only a selection was taken, and hits are over-represented in it overall.
SMILES,PGC1a Ac signal
O=C(NC1CCCC1)C(c1ccncc1)N(Cc1ccccc1F)C(=O)c1csnn1 (configuration not stated),-46.6
COc1ccc(-c2cnc3c(c2)C(=O)N([C@H](C)CO)C[C@@H](C)[C@H](CN(C)C(=O)C2CCC2)O3)cc1,-55.5
CCc1ccc(N/C(SCc2ccccc2C)=C(/C#N)C(=O)NCc2ccco2)cc1,84.1*
Cc1ccc2nc(C)cc(OCC(=O)O)c2c1,59.0*
Cc1cc2nc(/C=C/c3cccnc3)[nH]c2cc1C,-66.7
CN(C)CC(O)c1ccc(C=Cc2ccc(Cl)cc2)cc1 (configuration not stated),-50.6
COc1ccc(S(=O)(=O)Nc2ccc3c(c2)C(=O)N([C@H](C)CO)C[C@@H](C)[C@H](CN(C)C(=O)Nc2ccc(C(F)(F)F)cc2)OCCCC[C@@H](C)O3)cc1,-41.1
COc1ccc([N+](=O)[O-])cc1NCc1ccccc1,83.6*
CN1CCN(C/C(=C2/N=C(c3ccccc3)OC2=O)N(C)C)CC1,-50.8
O=C(CN1CCC(n2nnc3cc(F)ccc32)CC1)Nc1ccc2c(c1)CCC2,103.3*
CC(C)OC(=O)CSc1nc2cccnc2n1-c1ccc(F)cc1,53.4*
O=C(COc1ccc([N+](=O)[O-])cc1)Nc1ccc(C(=O)NCc2cccnc2)cc1,191.9*
CC/C(CC(C)(C)c1ccccc1)=N\O,55.8*
CC[C@H](C)[C@H](NC(=O)c1ccc(Cl)cc1)C(=O)OCC(=O)c1ccc2c(c1)NC(=O)CO2,-40.0
CCOc1ccc2c(c1)C(C)=CC(C)(C)N2S(=O)(=O)c1ccc(NC(C)=O)cc1,106.1*
Cc1cc(C)nc(NC(=O)c2c(-c3ccccc3Cl)noc2C)n1,77.5*
C/C(=N\N1CCN(c2ccccc2)CC1)c1ccccc1O,-40.2
COc1ccc2cc3cc(C(=O)NCc4cccs4)oc3nc2c1,69.9*
O=S(=O)(c1cnccc1N1CCN(/N=C/c2ccccc2)CC1)N1CCCCC1,-57.0
O=C(CCC1CCCCC1)NCc1cccs1,-40.6
CN1/C(=C\C(=O)c2cccc(S(=O)(=O)N3CCCCC3)c2)C(C)(C)c2ccccc21,-40.5
CCCCC(=O)Nc1ccc(NC(=O)c2cccs2)cn1,-48.8
COC(=O)c1ccc2[nH]c3cccc(/C(=C/c4ccccc4)c4ccccc4)c3c2c1,61.3*
N#C/C(=C(/O)c1ccco1)c1nc2ccccc2[nH]1,60.8*
CC(=O)Nc1ccc(NC(=O)CN(c2cccc([N+](=O)[O-])c2)S(C)(=O)=O)cc1,455.0*
SMILES,PGC1a Ac signal
O=C(N/N=C\c1cccc([N+](=O)[O-])c1O)C1COc2ccccc2O1 (configuration not stated),74.8*
COC(=O)c1[nH]c2ccc(F)cc2c1NS(=O)(=O)c1ccc(OC)cc1OC,-43.1
CCn1c2ccccc2c2cc(/C=N/n3c(-c4cc(C)[nH]n4)n[nH]c3=S)ccc21,-40.2
CCCCC(C(=O)O)C(C)CC(=O)Nc1nncs1 (configuration not stated),-44.9
O=C(O)CSCC(=O)NCc1ccc(Cl)cc1Cl,-41.2
O=C1CCN(S(=O)(=O)c2ccc(Cl)cc2)N1,63.1*
O=C(Nc1ccc(F)cc1)N1CC(=O)N2[C@@H](CO)[C@@H](c3ccc(-c4ccccc4)cc3)[C@@H]2C1,-60.7
COc1ccc(C(=O)Nc2cc(Cl)ccc2-n2cncn2)c(OC)c1OC,-47.2
C=CCSc1nccc(-c2cc(Cl)sc2Cl)n1,50.6*
CN1OC(COC(=O)c2ccccc2)CC1c1ccccc1 (configuration not stated),-48.8
COc1cccc(CN2C[C@@H]3N[C@H](C2)C3c2ccc(-c3ccccc3OC)cc2)c1 (some centres not stated),57.9*
CC1=C(C(=O)OC(C)(C)C)C(c2ccc3ccccc3c2)NC(=O)N1C (configuration not stated),-65.5
COc1cccc(CN2C[C@@H]3N[C@H](C2)C3c2ccc(-c3cccc(C#N)c3)cc2)c1 (some centres not stated),79.3*
CC(C)C#Cc1ccc([C@@H]2[C@H](CO)N3C(=O)CN(C(=O)NC4CCCC4)C[C@@H]23)cc1,-107.1
CO[C@@H]1CN(C)C(=O)c2cc(NS(=O)(=O)c3ccc(Cl)cc3)ccc2OC[C@H](C)N(C)C[C@H]1C,-60.1
COc1ccc(S(=O)(=O)N(Cc2cc3ccc(OC)cc3[nH]c2=O)CC2COCCO2)cc1 (configuration not stated),-44.5
O=C(COc1ccc(Cl)cc1Cl)NCCCN1CCOCC1,-40.9
CCOc1ccc(OCc2ccc(C(=O)NN=Cc3ccc[nH]3)cc2)cc1,-46.5
O=C1NC(=S)S/C1=C\C=C\c1ccc([N+](=O)[O-])o1,72.6*
CCn1nccc1C(=O)Nc1ccccc1OC,-41.5
C[C@@H]1CN([C@H](C)CO)C(=O)c2cc(NC(=O)Cc3cn(C)c4ccccc34)ccc2O[C@@H]1CN(C)C(=O)Nc1ccccc1,-107.6
O=C1/C(=C/c2ccc(N3CCOCC3)o2)SC(=Nc2ccccc2)N1CCc1c[nH]c2ccccc12,-61.7
C[C@@H]1CN([C@H](C)CO)S(=O)(=O)c2ccc(C3=CCCCC3)cc2O[C@H]1CN(C)Cc1ccccc1,-42.9
C[C@@H]1CN([C@@H](C)CO)C(=O)CCCn2cc(nn2)CO[C@H]1CN(C)C(=O)Cc1ccccc1,-56.4
O=C(c1cccc([N+](=O)[O-])c1)N1CCc2ccccc21,-43.6
SMILES,PGC1a Ac signal
C[C@@H]1CN([C@H](C)CO)S(=O)(=O)c2ccc(-c3cncnc3)cc2O[C@H]1CN(C)Cc1cccnc1,-50.3
Cc1ccc(-c2nn(C)c(=O)c3ccccc23)cc1S(=O)(=O)NCCN(C)C,-42.4
CCc1ccc(C(=O)NNC(=O)Cn2c(=O)cnc3ccccc32)cc1,-40.2
O=C(NC1CCCCC1)C(c1ccc2ncccc2c1)N(Cc1ccc2c(c1)OCO2)C(=O)c1ccc2c(c1)OCCO2 (configuration not stated),-96.0
O=C(COc1cccnc1[N+](=O)[O-])NCCc1ccc(Cl)cc1,-49.1
O=C(OCc1cnc(Cl)s1)c1cccs1,-94.3
C=CCOC(=O)C1=C(C)NC(SCC)=C(C#N)C1c1ccc(Cl)cc1 (configuration not stated),-44.7
C[C@H]1CN([C@@H](C)CO)S(=O)(=O)c2ccc(-c3ccccc3)cc2O[C@@H]1CN(C)Cc1cccc(F)c1,-48.1
CCCCN(CCCC)CCNC(=O)c1ccc2nc(-c3ccccc3NC(C)=O)c(=O)[nH]c2c1,-42.1
CCOC(=O)C1=C(C)N=c2s/c(=C\c3cccc(OCC(=O)O)c3)c(=O)n2C1c1ccccc1OC (configuration not stated),-54.9
O=c1c2c3c(sc2n2cnnc2n1Cc1ccccc1)CN(Cc1ccccc1)CC3,72.6*
CC(=O)Nc1cc(C(=O)OCc2cccc([N+](=O)[O-])c2)ccc1C,-48.7
Cc1cccc2cc(CN(Cc3nnnn3Cc3ccco3)C3CCCC3)c3nnnn3c12,55.5*
COc1ccc(Nc2ccnc3ccccc23)cc1,-51.2
CC1CN(S(=O)(=O)c2ccc(C(=O)NCCCn3ccnc3)cc2)CC(C)O1 (configuration not stated),411.4*
COc1cccc(CN2CCC(CO)(CC3CCCCO3)CC2)c1 (configuration not stated),-99.9
O=C(Nc1nc(C2C3CC4CC(C3)CC2C4)cs1)c1cc2cc([N+](=O)[O-])ccc2oc1=O (configuration not stated),52.5*
O=c1c(Cl)c(Cl)cnn1Cc1nnc(-c2ccc(Cl)cc2)o1,72.9*
CC(CCC(=O)O)C1CCC2C3CCC4CC(O)CCC4(C)C3CC(O)C12C (configuration not stated),-49.3
